Reference: ChEMBL document CHEMBL5360580 (Eur J Med Chem, 2023)
Activity calls are given as the source filed them. No cut-off for these calls is given here.

Columns and labels:
SARS-CoV-2 [1] = test: Antiviral activity against SARS-CoV-2 infected in African green monkey Vero E6 cells assessed as inhibition of viral replication at 1 uM incubated for 24 hrs by IFA assay relative to control; format: functional; details: Severe acute respiratory syndrome coronavirus 2, Vero C1008
SARS-CoV-2 [2] = test: Antiviral activity against SARS-CoV-2 infected in African green monkey Vero E6 cells assessed as inhibition of viral replication at 5 uM incubated for 24 hrs by IFA assay relative to control; format: functional; details: Severe acute respiratory syndrome coronavirus 2, Vero C1008
[3] = Aqueous solubility of compound at 0.5 mg/mL in presence of acetonitrile by HPLC analysis; format: physicochemical; details: buffer
Method in brief: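 Compound was suspended in water, vortexed vigorously and filtered through a 0.22 μm membrane. The filtrate was diluted 2-fold with 80% acetonitrile and analysed by reversed-phase amide HPLC. Concentration was read against a standard curve prepared from a 0.5 mg/mL solution in 80% acetonitrile. Single determination.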

[4] = Prodrug conversion in ICR mouse plasma assessed as Observed AUC (0 to infinity) of compound 5-chloro-4-fluoro-2-hydroxy-N-(4-(trifluoromethoxy)phenyl)benzamide at 30 mg/kg, po and 2.5 mg/kg, iv measured upto 24 hrs by LC-MS/MS analysis; format: ADME, organism-based; set-up: time < 24 hrs, dose 30 mg/kg, route po; details: in vivo
Method in brief: (§1)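 Prodrugs were given to fasted ICR (CD-1) mice (N = 3) in DMSO/0.5% HMPC (5/95), at 30 mg/kg po or 2.5 mg/kg iv. Serum from femoral-vein blood taken 0.25–24 h was analysed by LC-MS/MS for the released parent compound, with mole correction applied to the parameters.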

[5] = Prodrug conversion in ICR mouse plasma assessed as AUClast of compound 5-chloro-4-fluoro-2-hydroxy-N-(4-(trifluoromethoxy)phenyl)benzamide at 30 mg/kg, po and 2.5 mg/kg, iv measured upto 24 hrs by LC-MS/MS analysis; format: ADME, organism-based; set-up: dose 30 mg/kg, time < 24 hrs, route po; details: in vivo; method in brief: as §1
[6] = Prodrug conversion in ICR mouse plasma assessed as Cmax of compound 5-chloro-4-fluoro-2-hydroxy-N-(4-(trifluoromethoxy)phenyl)benzamide at 30 mg/kg, po and 2.5 mg/kg, iv measured upto 24 hrs by LC-MS/MS analysis; format: ADME, organism-based; set-up: time < 24 hrs, dose 30 mg/kg, route po; details: in vivo; method in brief: as §1
[7] = Prodrug conversion in ICR mouse plasma assessed as oral bioavailability of compound 5-chloro-4-fluoro-2-hydroxy-N-(4-(trifluoromethoxy)phenyl)benzamide at 30 mg/kg measured upto 24 hrs by LC-MS/MS analysis; format: ADME, organism-based; details: in vivo; method in brief: as §1
[8] = Prodrug conversion in ICR mouse plasma assessed as half life of compound 5-chloro-4-fluoro-2-hydroxy-N-(4-(trifluoromethoxy)phenyl)benzamide at 30 mg/kg, po and 2.5 mg/kg, iv measured upto 24 hrs by LC-MS/MS analysis; format: ADME, organism-based; details: in vivo; method in brief: as §1
[9] = Prodrug conversion in ICR mouse plasma assessed as Observed MRT (0 to infinity) of compound 5-chloro-4-fluoro-2-hydroxy-N-(4-(trifluoromethoxy)phenyl)benzamide at 30 mg/kg, po and 2.5 mg/kg, iv measured upto 24 hrs by LC-MS/MS analysis; format: ADME, organism-based; details: in vivo; method in brief: as §1
Vero C1008 [10] = test: Downregulation of BECN1 level in African green monkey Vero E6 cells at 10 uM measured after 16 hrs by Western blotting analysis; format: functional, cell-based; details: Chlorocebus sabaeus
Method in brief: (§2)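 Vero-E6 cells in DMEM with 10% FBS were cultured overnight at 37 °C, 5% CO2, then treated with a concentration series for 16 h. Lysates were made in RIPA on ice and equalised for protein by BCA. Blots were probed for SKP2 or Beclin-1 plus β-actin and detected by ECL. The band-intensity ratio to β-actin was normalised to DMSO control.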

[11] = Observed MRT (0 to infinity) in ICR mouse at 2.5 mg/kg, iv measured upto 24 hrs by LC-MS/MS analysis; format: ADME, organism-based; details: in vivo
Method in brief: (§3)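 Male-unspecified ICR (CD-1) mice, N = 3 per group, were fasted 12 h. Compound in DMSO/0.5% HMPC (5/95, v/v) was given orally at 30 mg/kg or intravenously at 2.5 mg/kg. Femoral-vein blood was drawn at 0.25, 0.5, 1, 2, 4, 8 and 24 h, and serum analyte levels were measured by LC-MS/MS.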

[12] = Selectivity index, ratio of CC50 for cytotoxicity against African green monkey Vero E6 to EC50 for antiviral activity against SARS-CoV-2 infected in African green monkey Vero E6 cells; format: toxicity, cell-based, Vero C1008; details: read-out: Ratio CC50/EC50
[13] = Subacute toxicity in ICR mouse assessed as change in spleen histology at 50 to 200 mg/kg, po qd administered for 10 days; format: organism-based; details: in vivo, 240 h, dose 50-200 mg/kg, time 10 day
Method in brief: (§4)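 Male ICR mice (18–20 g), ten per group, received oral doses once daily for ten days, with a control group alongside. Body weight, food intake and behaviour were observed daily. Animals were fasted before dissection, and heart, liver, spleen, lung, kidney and administration site were collected for organ weight and histology.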

[14] = Oral bioavailability in ICR mouse at 30 mg/kg measured upto 24 hrs by LC-MS/MS analysis; format: ADME, organism-based; details: in vivo; method in brief: as §3
[15] = Subacute toxicity in ICR mouse assessed as change in organ weight at 50 to 200 mg/kg, po qd administered for 10 days; format: organism-based; details: in vivo, 240 h, dose 50-200 mg/kg, time 10 day; method in brief: as §4
[16] = Subacute toxicity in ICR mouse assessed as mortality at 50 to 200 mg/kg, po qd administered for 10 days; format: organism-based; details: in vivo, 240 h, dose 50-200 mg/kg, time 10 day; method in brief: as §4
Vero C1008 [17] = test: Downregulation of BECN1 level in African green monkey Vero E6 cells at 1 to 3 uM measured after 16 hrs by Western blotting analysis; format: functional, cell-based; details: Chlorocebus sabaeus, dose 1-3 µM; method in brief: as §2
[18] = Subacute toxicity in ICR mouse assessed as change in lung histology at 50 to 200 mg/kg, po qd administered for 10 days; format: organism-based; details: in vivo, 240 h, dose 50-200 mg/kg, time 10 day; method in brief: as §4
[19] = Observed AUC (0 to infinity) in ICR mouse at 2.5 mg/kg, iv measured upto 24 hrs by LC-MS/MS analysis; format: ADME, organism-based; set-up: dose 2.5 mg/kg, time < 24 hrs, route iv; details: in vivo; method in brief: as §3
[20] = Half life in ICR mouse at 30 mg/kg, po measured upto 24 hrs by LC-MS/MS analysis; format: ADME, organism-based; details: in vivo; method in brief: as §3
Vero C1008 [21] = test: Cytotoxicity against African green monkey Vero E6 cells assessed as reduction in cell viability measured after 48 hrs by CCK-8 assay; format: toxicity, cell-based; details: chlorocebus sabaeus, vero c1008, 48 h
[22] = Observed MRT (0 to infinity) in ICR mouse at 30 mg/kg, po measured upto 24 hrs by LC-MS/MS analysis; format: ADME, organism-based; details: in vivo; method in brief: as §3
[23] = Observed AUC (0 to infinity) in ICR mouse at 30 mg/kg, po measured upto 24 hrs by LC-MS/MS analysis; format: ADME, organism-based; set-up: dose 30 mg/kg, time < 24 hrs, route po; details: in vivo; method in brief: as §3
[24] = Subacute toxicity in ICR mouse assessed as change in body weight at 50 to 200 mg/kg, po qd administered for 10 days; format: organism-based; details: in vivo, 240 h, dose 50-200 mg/kg, time 10 day; method in brief: as §4
SARS-CoV-2 [25] = test: Antiviral activity against SARS-CoV-2 infected in African green monkey Vero E6 cells assessed as inhibition of viral replication incubated for 24 hrs by IFA assay; format: functional, organism-based; details: Severe acute respiratory syndrome coronavirus 2, Vero C1008, 24 h
[26] = Half life in ICR mouse at 2.5 mg/kg, iv measured upto 24 hrs by LC-MS/MS analysis; format: ADME, organism-based; details: in vivo; method in brief: as §3
[27] = AUClast in ICR mouse at 30 mg/kg, po measured upto 24 hrs by LC-MS/MS analysis; format: ADME, organism-based; set-up: dose 30 mg/kg, time < 24 hrs, route po; details: in vivo; method in brief: as §3
[28] = Subacute toxicity in ICR mouse assessed as change in kidney histology at 50 to 200 mg/kg, po qd administered for 10 days; format: organism-based; details: in vivo, 240 h, dose 50-200 mg/kg, time 10 day; method in brief: as §4
[29] = AUClast in ICR mouse at 2.5 mg/kg, iv measured upto 24 hrs by LC-MS/MS analysis; format: ADME, organism-based; set-up: dose 2.5 mg/kg, time < 24 hrs, route iv; details: in vivo; method in brief: as §3
[30] = Subacute toxicity in ICR mouse assessed as change in heart histology at 50 to 200 mg/kg, po qd administered for 10 days; format: organism-based; details: in vivo, 240 h, dose 50-200 mg/kg, time 10 day; method in brief: as §4
[31] = Subacute toxicity in ICR mouse assessed as change in liver histology at 50 to 200 mg/kg, po qd administered for 10 days; format: organism-based; details: in vivo, 240 h, dose 50-200 mg/kg, time 10 day; method in brief: as §4
Vero C1008 [32] = test: Downregulation of SKP2 level in African green monkey Vero E6 cells at 0.3 to 10 uM measured after 16 hrs by Western blotting analysis; format: functional, cell-based; details: Chlorocebus sabaeus, dose 0.3-10 µM; method in brief: as §2
[33] = Cmax in ICR mouse at 30 mg/kg, po measured upto 24 hrs by LC-MS/MS analysis; format: ADME, organism-based; set-up: dose 30 mg/kg, time < 24 hrs, route po; details: in vivo; method in brief: as §3
[34] = Cmax in ICR mouse at 2.5 mg/kg, iv measured upto 24 hrs by LC-MS/MS analysis; format: ADME, organism-based; set-up: dose 2.5 mg/kg, time < 24 hrs, route iv; details: in vivo; method in brief: as §3

For `Oc1ccc(Cl)cc1-c1nnc(-c2ccc(C(F)(F)F)cc2)[nH]1`, the inhibition at 1 µM (SARS-CoV-2 [1]) was < 10%.

For `CCC(CC)COC(=O)[C@H](C)N[P@](=O)(OC[C@H]1O[C@@](C#N)(c2ccc3c(N)ncnn23)[C@H](O)[C@@H]1O)Oc1ccccc1`, the inhibition at 1 µM (SARS-CoV-2 [1]) was < 10% and the inhibition at 5 µM (SARS-CoV-2 [2]) was 99%.

For `CC(C)C(=O)Oc1cc(F)c(Cl)cc1C(=O)Nc1ccc(OC(F)(F)F)cc1`, the solubility [3] was 0.53 µg/mL, the AUC [4] was 17.551 µg·h/mL and the AUClast [5] was 17.393 µg·h/mL. For the same molecule, the Cmax [6] was 5.175 µg/mL, the F [7] was 39.75% and the t1/2 [8] was 3.03 h. For the same molecule, the MRT [9] was 5.52 h.

For `Nc1ccc(NC(=O)c2cc(Cl)ccc2O)c(Cl)c1`, the inhibition at 1 µM (SARS-CoV-2 [1]) was < 10%.

In the case of `Oc1ccc(Cl)cc1-c1nnc(-c2ccc(C(F)(F)F)cc2)o1`, the inhibition at 1 µM (SARS-CoV-2 [1]) is reported as < 10%.

With `O=C(Nc1ccc(OC(F)(F)F)cc1)c1cc(Cl)c(F)cc1O` the Activity (Vero C1008 [10]) was “Active”, the MRT ([11]; iv, 2.5 mg/kg, 24 h) was 1.94 h and the selectivity ratio [12] was 4.73. For the same molecule, the Activity [13] was “Non-Toxic”, the bioavailability [14] was 12.7% and the solubility [3] was 0.1 µg/mL. For the same molecule, the Activity [15] was “Non-Toxic”, the Activity [16] was “Non-Toxic” and the Activity (Vero C1008 [17]) was “Active”. The Activity [18] was “Non-Toxic”, the AUC ([19]; 24 h) was 3.678 µg·h/mL and the t1/2 [20] was 3.33 h. It also gave a CC50 (Vero C1008 [21]) of 4.73 µM, an MRT [22] of 4.41 h and an inhibition at 1 µM (SARS-CoV-2 [1]) of 91%. The AUC [23] was 5.579 µg·h/mL, the Activity [24] was “Non-Toxic” and the EC50 (SARS-CoV-2 [25]) was 1 µM. For the same molecule, the t1/2 ([26]; iv, 2.5 mg/kg, 24 h) was 4.6 h, the AUClast [27] was 5.547 µg·h/mL and the Activity [28] was “Non-Toxic”. The AUClast ([29]; 24 h) was 3.646 µg·h/mL, the Activity [30] was “Non-Toxic” and the Activity [31] was “Non-Toxic”. For the same molecule, the Activity (Vero C1008 [32]) was “Active” and the Cmax [33] was 2.376 µg/mL.

Work on `C[C@H](N)C(=O)Oc1cc(F)c(Cl)cc1C(=O)Nc1ccc(OC(F)(F)F)cc1.Cl` yielded a Cmax [34] of 3.36 µg/mL, an MRT inf ([11]; ICR) of 5.02 h and an AUC(0-inf) ([19]; ICR) of 6.7 µg·h/mL. The half-life ([26]; ICR) was 2.92 h and the AUC(0-t) at 24 h ([29]; ICR) was 6.67 µg·h/mL.
